We go through eleven compounds from ChEMBL document CHEMBL4177578, “Synthesis, pharmacological activities and molecular docking studies of pyrazolyltriazoles as anti-bacterial and anti-inflammatory agents” (Bioorg Med Chem, 2017).

Structures are written as SMILES. Active and inactive are the calls of the source. No cut-off for these calls is given here.

What all share (assay type): functional
The test system of assay [1] is Micrococcus luteus. Description: Antimicrobial activity against Micrococcus luteus incubated for 12 to 16 hrs followed by plating in nutrient agar by tube dilution method. The gist of the method: (§1)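 Tube dilution, serial from 500 to 1.9 µg/mL, plus drug-free control tube. Each tube inoculated with 1 mL culture at OD 0.2, incubated 37 °C for 12–16 h. MIC is the lowest concentration with no growth by turbidity. MBC is found by plating each tube on nutrient agar: the lowest concentration at which all cells are killed.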

In assay [2] the test system is Salmonella typhi. Description: Antimicrobial activity against Salmonella typhi at 1 mg/ml incubated for 20 to 30 mins followed by incubation for 24 hrs at 37 degC by agar plate method. Particulars: Salmonella enterica subsp. enterica serovar Typhi. The gist of the method: (§2)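 Agar well diffusion on nutrient agar. Plates swabbed with 60 µL inoculum, 8 mm wells loaded with 100 µL sample at 1.0 mg/mL, streptomycin standard and control in separate wells. Plates held 20–30 min at 4 °C for diffusion, then 24 h at 37 °C. Zone diameter read in mm; triplicate.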

Assay [3] is described as follows: Anti-inflammatory activity at 100 ug/ml using bovine serum albumin and egg albumin proteins incubated at 37 degC for 20 mins and then heated to 95 degC for 20 mins by UV-visible Spectrophotometry based protein denaturation method. Summed up:
(§3)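 Albumin (bovine serum or egg) at 1% in 50 mM sodium phosphate buffer pH 6.4. Mixture is 0.1 ml test sample (1 mg/ml) plus 0.2 ml albumin, made to 5 ml with buffer. Held 37 °C for 20 min, then 95 °C for 20 min. Cooled to room temperature, turbidity read at 660 nm. % inhibition = (Abs control − Abs sample)/Abs control × 100. Triplicate, averaged.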

Assay [4] deals with Salmonella typhi. The assay can be described thus: Antimicrobial activity against Salmonella typhi incubated for 12 to 16 hrs by tube dilution method. Particulars: Salmonella enterica subsp. enterica serovar Typhi. Summed up:
(§4)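 Broth tube dilution, two-fold serial dilutions from 500 to 1.9 µg/mL plus a drug-free control tube. Each tube inoculated with 1 mL culture at OD 0.2 (~McFarland standard), 37 °C for 12-16 h. Turbidity compared with the control tube. MIC is the lowest concentration giving complete growth inhibition.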

Assay [5] concerns Salmonella paratyphi. Description: Antimicrobial activity against Salmonella paratyphi incubated for 12 to 16 hrs by tube dilution method. Particulars: Salmonella enterica subsp. enterica serovar Paratyphi A. The gist of the method:
as §4

Assay [6] deals with Salmonella typhi. The assay can be described thus: Antimicrobial activity against Salmonella typhi incubated for 12 to 16 hrs followed by plating in nutrient agar by tube dilution method. The following applies: Salmonella enterica subsp. enterica serovar Typhi. Summed up: (§5)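 After 12-16 h at 37 °C in tube dilution (500 to 1.9 µg/mL; 1 mL inoculum at OD 0.2), the culture from each tube was plated on nutrient agar. MBC is the concentration at which cells are completely killed.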

The subject of assay [7] is Salmonella paratyphi. Description: Antimicrobial activity against Salmonella paratyphi at 1 mg/ml incubated for 20 to 30 mins followed by incubation for 24 hrs at 37 degC by agar plate method. The following applies: Salmonella enterica subsp. enterica serovar Paratyphi A. Summed up: as §2
Assay [8] deals with Salmonella paratyphi. Description: Antimicrobial activity against Salmonella paratyphi incubated for 12 to 16 hrs followed by plating in nutrient agar by tube dilution method. The following applies: Salmonella enterica subsp. enterica serovar Paratyphi A. Summed up:
as §5

Assay [9] deals with Staphylococcus aureus. The assay can be described thus: Antimicrobial activity against Staphylococcus aureus at 1 mg/ml incubated for 20 to 30 mins followed by incubation for 24 hrs at 37 degC by agar plate method. Summed up:
(§6)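 Agar well diffusion on nutrient agar. Plates swabbed with 60 µL inoculum; 8 mm wells loaded with 100 µL of compound at 1.0 mg/mL. Held 20–30 min at 4 °C for diffusion, then 24 h at 37 °C. Inhibition zone diameter read in mm. Triplicate.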

Assay [10] is described as follows: Anti-inflammatory activity using bovine serum albumin and egg albumin proteins incubated at 37 degC for 20 mins and then heated to 95 degC for 20 mins by UV-visible Spectrophotometry based protein denaturation method. The gist of the method:
as §3

A short description of assay [11]: Anti-inflammatory activity at 50 ug/ml using bovine serum albumin and egg albumin proteins incubated at 37 degC for 20 mins and then heated to 95 degC for 20 mins by UV-visible Spectrophotometry based protein denaturation method. The gist of the method: as §3
Assay [12] concerns Micrococcus luteus. The assay can be described thus: Antimicrobial activity against Micrococcus luteus at 1 mg/ml incubated for 20 to 30 mins followed by incubation for 24 hrs at 37 degC by agar plate method. Summed up:
as §6

Assay [13] deals with Micrococcus luteus. The assay can be described thus: Antimicrobial activity against Micrococcus luteus incubated for 12 to 16 hrs by tube dilution method. The gist of the method:
as §1

For `COc1ccc(-c2nn(-c3ccccc3)cc2Cn2cc(-c3ccccc3)nn2)cc1`, the MBC result in assay [1], in [6] and in [8] was “inactive” throughout. Also, the “diameter of the inhibition zone (DIZ)” value in [2], in [7], in [9] and in [12] was “inactive” in each case. For the same compound, the inhibition entry in assay [3] and in assay [11] was “inactive” in each case. In addition, the MIC entry in assay [4], in assay [5] and in assay [13] was “inactive” each time. Moreover, the IC50 result in assay [10] is “Not Active”.

On to `COC(=O)c1nnn(Cc2cn(-c3ccc(C)cc3)nc2-c2ccccc2)c1C(=O)OC`, for which the MBC entry in [1], in [6] and in assay [8] was “inactive” in each case. Moreover, the “diameter of the inhibition zone (DIZ)” value in assay [2], in assay [7], in assay [9] and in [12] was “inactive” in each case. Moreover, the inhibition entry in [3] and in assay [11] was “inactive” in each case. The MIC result in [4], in [5] and in assay [13] was “inactive” each time. In assay [10], the IC50 result is listed as “Not Active”.

For the compound `Clc1ccc(-n2cc(Cn3cc(-c4ccccc4)nn3)c(-c3ccccc3)n2)cc1`, the MBC result in [1], in assay [6] and in assay [8] was “inactive” each time. Also, the “diameter of the inhibition zone (DIZ)” value in assay [2], in assay [7], in assay [9] and in assay [12] was “inactive” in each case. Moreover, the inhibition entry in assay [3] and in [11] was “inactive” each time. The MIC entry in [4], in [5] and in assay [13] was “inactive” throughout. Moreover, the IC50 result in assay [10] is on record as “Not Active”.

Take `Clc1ccc(-c2cn(Cc3cn(-c4ccccc4)nc3-c3ccccc3)nn2)cc1`: the MBC entry in [1], in [6] and in assay [8] was “inactive” each time. For the same compound, the “diameter of the inhibition zone (DIZ)” value in assay [2], in assay [7], in [9] and in assay [12] was “inactive” each time. For the same compound, the inhibition entry in assay [3] and in [11] was “inactive” throughout. For the same compound, the MIC result in assay [4], in [5] and in [13] was “inactive” in each case. Also, the IC50 result in assay [10] is reported as “Not Active”.

As for `[N-]=[N+]=NCc1cn(-c2ccccc2)nc1-c1ccc(Cl)cc1`, the MBC entry in assay [1], in assay [6] and in assay [8] was “inactive” each time. The “diameter of the inhibition zone (DIZ)” value in assay [2], in assay [7], in [9] and in assay [12] was “inactive” each time. Also, the inhibition entry in assay [3] and in [11] was “inactive” each time. Moreover, the MIC result in assay [4], in assay [5] and in assay [13] was “inactive” throughout. In addition, the IC50 result in [10] is reported as “Not Active”.

Take `COc1ccc(-c2cn(Cc3cn(-c4ccccc4)nc3-c3ccccc3)nn2)c(C)c1`: the MBC entry in [1], in assay [6] and in assay [8] was “inactive” in each case. Moreover, the “diameter of the inhibition zone (DIZ)” value in [2], in assay [7], in assay [9] and in assay [12] was “inactive” throughout. The inhibition entry in assay [3] and in [11] was “inactive” in each case. The MIC result in assay [4], in assay [5] and in assay [13] was “inactive” in each case. Besides, the IC50 entry in assay [10] is “Not Active”.

In the case of `Clc1ccc(-c2nn(-c3ccccc3)cc2Cn2cc(-c3ccccc3)nn2)cc1`, the MBC result in assay [1], in assay [6] and in assay [8] was “inactive” in each case. For the same compound, the “diameter of the inhibition zone (DIZ)” value in [2], in [7], in assay [9] and in assay [12] was “inactive” throughout. Moreover, the inhibition result in [3] and in assay [11] was “inactive” in each case. Besides, the MIC result in assay [4], in assay [5] and in assay [13] was “inactive” each time. Besides, the IC50 result in assay [10] is reported as “Not Active”.

Consider `COC(=O)c1nnn(Cc2cn(-c3ccccc3)nc2-c2ccccc2)c1C(=O)OC`, for which the MBC entry in assay [1], in assay [6] and in [8] was “inactive” each time. Moreover, the “diameter of the inhibition zone (DIZ)” value in [2], in assay [7], in assay [9] and in assay [12] was “inactive” throughout. Further, the inhibition result in assay [3] and in assay [11] was “inactive” in each case. Moreover, the MIC result in assay [4], in [5] and in [13] was “inactive” each time. The IC50 entry in [10] was “Not Active”.

Turning to `Cc1ccc(-c2cn(Cc3cn(-c4ccccc4)nc3-c3ccccc3)nn2)cc1`, the MBC entry in assay [1], in assay [6] and in assay [8] was “inactive” in each case. Moreover, the “diameter of the inhibition zone (DIZ)” value in [2], in [7], in assay [9] and in assay [12] was “inactive” throughout. In addition, the inhibition result in assay [3] and in assay [11] was “inactive” each time. Besides, the MIC result in assay [4], in [5] and in [13] was “inactive” throughout. Moreover, the IC50 result in assay [10] is listed as “Not Active”.

On to `Cc1ccc(-n2cc(CN=[N+]=[N-])c(-c3ccccc3)n2)cc1`, for which the MBC result in assay [1], in [6] and in assay [8] was “inactive” each time. Moreover, the “diameter of the inhibition zone (DIZ)” value in [2], in assay [7], in [9] and in assay [12] was “inactive” throughout. Further, the inhibition result in [3] and in assay [11] was “inactive” throughout. Further, the MIC result in assay [4], in assay [5] and in [13] was “inactive” throughout. For the same compound, in assay [10], the IC50 entry is reported as “Not Active”.

With `COC(=O)c1nnn(Cc2cn(-c3ccccc3)nc2-c2ccc(Cl)cc2)c1C(=O)OC`, the MBC entry in assay [1], in assay [6] and in assay [8] was “inactive” each time. The “diameter of the inhibition zone (DIZ)” value in assay [2], in [7], in assay [9] and in [12] was “inactive” in each case. Also, the inhibition entry in [3] and in assay [11] was “inactive” in each case. Besides, the MIC result in assay [4], in assay [5] and in assay [13] was “inactive” in each case. In addition, the IC50 result in assay [10] is “Not Active”.
